Assay results collected from several papers.
Compare with care: the assays were run in different laboratories.

| SMILES | test | system | setting | quantity | value |
| --- | --- | --- | --- | --- | --- |
| Oc1c(-n2ccnn2)cnn1-c1cc(N2CCOCC2)ncn1 | – | female dog, blood | intravenous, 3 mg/kg | clearance | 18.3 mL/min/kg |
| C#Cc1cnc2nc(O)n(C(CC)CC)c2n1 | – | male beagle dog, plasma | intravenous, 1 mg/kg | clearance | 4.3 mL/min/kg |
| COc1cc2c3c(n(CCCN4CCOCC4)c(=O)c2cc1OC)-c1cc2c(cc1C3=O)OCO2 | – | female beagle dog, plasma | intravenous, 100 mg/m², infusion | Cmax | 547 ng/mL |
| COc1ccc2c(c1OCc1ccccc1)C[C@@H](C(=O)O)N(C(=O)C(c1ccccc1)c1ccccc1)C2 | – | male beagle dog, plasma | oral, 3 mg/kg | Cmax | 2710 ng/mL |
| CC(C)Oc1c(NC(=O)c2ccc(NC(=O)[C@H](CC(N)=O)NC(=O)c3ccc(NC(=O)c4ccc(C#N)cc4)cc3)cc2)ccc(C(=O)Nc2ccc(C(=O)O)cc2)c1O | – | male CD-1 mouse, plasma | intravenous, 5 mg/kg, single dose | C0 | 2940 ng/mL |
| C[C@@H]1[C@H](O)[C@@H](C)/C=C/C=C/C=C/C=C/C=C/C=C/C=C/[C@H](O[C@@H]2O[C@H](C)[C@@H](O)[C@H](N)[C@@H]2O)C[C@@H]2O[C@](O)(C[C@@H](O)C[C@@H](O)[C@H](O)CC[C@@H](O)C[C@@H](O)CC(=O)O[C@H]1C)C[C@H](O)[C@H]2C(=O)O | haemolysis | rabbit | 64 µg/mL, 1 h | haemolysis | 100% |
| COCc1nn(Cc2ccc(Cn3ccccc3=O)cc2)cc1C(=O)NCc1nccc(OC)c1F | – | male beagle dog, plasma | oral, 1 mg/kg | Cmax | 284 ng/mL |
| CC(C)(C)c1ccc(O)c(CN(Cc2cc(C(C)(C)C)ccc2O)C2CCC(NC(N)=O)CC2)c1 (stereo not shown) | – | male C57BL/6 mouse, plasma | intraperitoneal, 5 mg/kg, single dose | clearance | 15.7 mL/min/kg |
| CCc1cc(OC)c2nccc(N3CCc4c(cc(Cn5ccnc5)cc4-c4cn(C)nc4C(F)(F)F)C3=O)c2c1 | – | male CD-1 mouse, plasma | intravenous, 3 mg/kg | C0 | 4310 ng/mL |
| CCn1c(=O)c(-c2cc(NC(=O)Nc3ccccc3)c(F)cc2Br)cc2cnc(NC)cc21 | – | beagle dog, plasma | oral, 5 mg/kg, single dose | Cmax | 544 ng/mL |
| CCc1cc(C(=O)NC)c2nccc(N3CCc4c(cc(Cn5ccnc5)cc4-c4cn(C)nc4C(F)(F)F)C3=O)c2c1 | – | male CD-1 mouse, plasma | intravenous, 3 mg/kg | C0 | 7560 ng/mL |
| COc1ccc2nc(-c3ccccn3)c(N(C)c3ccc(F)cc3)n2c1 | – | male CD-1 mouse, plasma | oral, 50 mg/kg, fasted | CL/F | 917 mL/min/kg |
| CC[C@@H]1CN(C(=O)NCC(F)(F)F)C[C@@H]1c1cnc2cnc3[nH]ccc3n12 | – | beagle dog, plasma | oral, 1 mg/kg, single dose | CL/F | 29.3 mL/min/kg |
| CNC(=O)c1cc(OC)cc2c(N3CCc4c(cc(Cn5ccnc5)cc4-c4cn(C)nc4C(F)(F)F)C3=O)ccnc12 | – | male CD-1 mouse, plasma | intravenous, 3 mg/kg | C0 | 8370 ng/mL |
| COCc1nn(Cc2ccc(Cn3ccccc3=O)cc2)cc1C(=O)NCc1c(F)ccc(OC)c1F | – | male beagle dog, plasma | oral, 1 mg/kg | Cmax | 163 ng/mL |
| C=CC(=O)N1CC2CC(n3nc(-c4ccc(C(=O)Nc5ccccn5)cc4)c4c(N)ncnc43)CC2C1 (stereo not shown) | – | male Wistar rat, plasma | oral, 100 mg/kg | Tmax | 4 h |
